Here are results for 34 molecules from the M2OR odorant receptor database.
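Also: active if original authors judged signal statistically different from baseline.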

In one assay the target is T1, UniProt Q7TRW1.
T1 sequence (whole entry): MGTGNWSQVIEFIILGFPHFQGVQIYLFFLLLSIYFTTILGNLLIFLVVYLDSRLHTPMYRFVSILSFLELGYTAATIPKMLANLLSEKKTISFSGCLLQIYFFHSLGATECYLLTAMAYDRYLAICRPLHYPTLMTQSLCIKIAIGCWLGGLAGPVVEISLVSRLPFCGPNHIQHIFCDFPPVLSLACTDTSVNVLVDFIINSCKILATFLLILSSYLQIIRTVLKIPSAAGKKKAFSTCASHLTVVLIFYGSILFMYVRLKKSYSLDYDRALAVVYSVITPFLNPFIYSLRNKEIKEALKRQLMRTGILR
Particulars: stereoisomer not certain. In short, it runs like this:
(§1)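 Whether a receptor–molecule pair is responsive (active) rests on the original authors' judgment that its measured signal was statistically different from baseline. Pairs without that judgment are non-responsive (inactive). Sources used varied assay methods, commonly transient luciferase assays in mammalian cell lines.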
With `CCCCC(=O)CC`, the “odorant receptor agonist call” value was “inactive”.

Regarding `CCCCCCCC(C)=O`, the “odorant receptor agonist call” value is “inactive”.

In the case of `CCC(=O)C(=O)CC`, the “odorant receptor agonist call” value is “inactive”.

As to `CCCC(C)=O`, the “odorant receptor agonist call” value was “inactive”.

`CC12CCC(CC1=O)C2(C)C` (centres undefined): the “odorant receptor agonist call” value was “inactive”.

Regarding `CCCCC(C)=O`, the “odorant receptor agonist call” value was “inactive”.

`CCC(=O)O`: the “odorant receptor agonist call” value is “inactive”.

With `O=c1ccc2ccccc2o1`, the “odorant receptor agonist call” value was “inactive”.

Turning to `CC(=O)Oc1ccccc1`, the “odorant receptor agonist call” value was “inactive”.

As to `CCCCCCCCS`, the “odorant receptor agonist call” value was “inactive”.

For the molecule `CCC(C(=O)O)c1ccccc1` (centres undefined), the “odorant receptor agonist call” value is “inactive”.

Take `CCCCCC(=O)CC`: the “odorant receptor agonist call” value is “inactive”.

As to `O=C1Cc2ccccc2O1`, the “odorant receptor agonist call” value is “inactive”.

Turning to `CC(=O)OCC=C(C)C`, the “odorant receptor agonist call” value is “inactive”.

As for `CCCCOC(=O)C(C)OC(=O)CCC` (centres undefined), the “odorant receptor agonist call” value was “inactive”.

For `C=C(C)C1CCC(C)C(=O)C1` (centres undefined), the “odorant receptor agonist call” value is “inactive”.

`c1ccccc1`: the “odorant receptor agonist call” value is “inactive”.

Turning to `CCCCCCCCCS`, the “odorant receptor agonist call” value was “inactive”.

A further assay has as its target T2, UniProt Q7TRX0.
T2 sequence (whole entry): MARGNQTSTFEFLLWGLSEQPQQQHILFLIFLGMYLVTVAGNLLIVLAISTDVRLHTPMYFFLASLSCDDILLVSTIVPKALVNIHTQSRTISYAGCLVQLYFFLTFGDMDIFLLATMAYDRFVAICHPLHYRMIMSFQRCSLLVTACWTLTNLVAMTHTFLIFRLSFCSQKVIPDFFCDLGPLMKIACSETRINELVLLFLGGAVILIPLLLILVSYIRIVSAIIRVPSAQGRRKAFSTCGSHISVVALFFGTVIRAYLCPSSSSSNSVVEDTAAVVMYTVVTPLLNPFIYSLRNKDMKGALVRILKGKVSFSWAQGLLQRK
Particulars: stereoisomer not certain. In short, it runs like this: as §1
With `CC(=O)C1(C)CC2=C(CCCC2(C)C)CC1C` (centres undefined), the “odorant receptor agonist call” value was “inactive”.

Turning to `CCCCC(=O)CC`, the “odorant receptor agonist call” value was “inactive”.

With `CCCCCCCC(C)=O`, the “odorant receptor agonist call” value was “inactive”.

Consider `CCC(=O)C(=O)CC`, for which the “odorant receptor agonist call” value was “inactive”.

On to `CC1CCC(C(C)C)C(=O)C1` (centres undefined), for which the “odorant receptor agonist call” value was “inactive”.

With `CCCCCCCCCCOC(C)=O`, the “odorant receptor agonist call” value was “inactive”.

Consider `CC(=O)OC1(C)CCC23CC1C(C)(C)C2CCC3C` (centres undefined), for which the “odorant receptor agonist call” value was “inactive”.

With `CC12CCC(CC1=O)C2(C)C` (centres undefined), the “odorant receptor agonist call” value is “inactive”.

For the molecule `CCc1nccnc1CC`, the “odorant receptor agonist call” value is “inactive”.

For `CCCCC(C)=O`, the “odorant receptor agonist call” value is “inactive”.

Turning to `Cc1ccc(OC(=O)C(C)C)cc1`, the “odorant receptor agonist call” value was “inactive”.

In the case of `CCC(=O)O`, the “odorant receptor agonist call” value was “inactive”.

For the molecule `COc1cnccn1`, the “odorant receptor agonist call” value was “inactive”.

Turning to `CC(=O)Oc1ccccc1`, the “odorant receptor agonist call” value is “inactive”.

With `CCCCCCCCS`, the “odorant receptor agonist call” value was “inactive”.

`OCCCCCCCCCO`: the “odorant receptor agonist call” value is “inactive”.

On to `CCCCCC(=O)CC`, for which the “odorant receptor agonist call” value is “active”.

As for `CCOC(=O)C(C)CC` (centres undefined), the “odorant receptor agonist call” value was “inactive”.

For `O=C1Cc2ccccc2O1`, the “odorant receptor agonist call” value was “inactive”.

In the case of `CC(=O)OCC=C(C)C`, the “odorant receptor agonist call” value is “inactive”.

`CSSSC`: the “odorant receptor agonist call” value was “inactive”.

On to `CCC(C)c1nccnc1OC` (centres undefined), for which the “odorant receptor agonist call” value is “inactive”.

With `CCCCCC(=Cc1ccccc1)C(OC)OC`, the “odorant receptor agonist call” value was “inactive”.

As to `C=C(C)C1CCC(C)C(=O)C1` (centres undefined), the “odorant receptor agonist call” value was “inactive”.

Consider `C=C1C2CCC(C2)C1(C)C` (centres undefined), for which the “odorant receptor agonist call” value is “inactive”.

With `c1ccccc1`, the “odorant receptor agonist call” value is “inactive”.

With `CCCCCCCCCS`, the “odorant receptor agonist call” value is “inactive”.

Take `O=C(O)CCCCCCCCC(=O)O`: the “odorant receptor agonist call” value was “inactive”.

Turning to `CCCCCC=CCCC=O`, the “odorant receptor agonist call” value is “inactive”.

For the molecule `C=C(C)C1CC=C(C)CC1` (centres undefined), the “odorant receptor agonist call” value is “inactive”.

The next assay concerns the target T3, UniProt Q8VEU7.
T3 sequence (whole entry): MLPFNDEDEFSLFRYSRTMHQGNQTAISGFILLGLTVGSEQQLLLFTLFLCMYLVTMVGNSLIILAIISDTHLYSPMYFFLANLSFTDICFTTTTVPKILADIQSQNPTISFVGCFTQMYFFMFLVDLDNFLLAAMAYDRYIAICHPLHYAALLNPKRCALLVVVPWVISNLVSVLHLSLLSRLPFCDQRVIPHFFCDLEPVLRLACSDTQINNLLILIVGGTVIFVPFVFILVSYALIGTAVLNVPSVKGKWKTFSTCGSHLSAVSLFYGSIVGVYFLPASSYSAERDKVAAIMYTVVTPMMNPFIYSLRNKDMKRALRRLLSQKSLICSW
To be noted: stereoisomer not certain. In short, it runs like this: as §1
Take `CCCCC(=O)CC`: the “odorant receptor agonist call” value is “inactive”.

As to `CCCCCCCC(C)=O`, the “odorant receptor agonist call” value is “inactive”.

Turning to `CCC(=O)C(=O)CC`, the “odorant receptor agonist call” value was “inactive”.

Turning to `CCCC(C)=O`, the “odorant receptor agonist call” value was “inactive”.

In the case of `CC12CCC(CC1=O)C2(C)C` (centres undefined), the “odorant receptor agonist call” value was “active”.

Take `CCCCC(C)=O`: the “odorant receptor agonist call” value was “inactive”.

Regarding `CCC(=O)O`, the “odorant receptor agonist call” value was “inactive”.

As to `O=c1ccc2ccccc2o1`, the “odorant receptor agonist call” value was “inactive”.

As for `CC(=O)Oc1ccccc1`, the “odorant receptor agonist call” value was “inactive”.

For `CCCCCCCCS`, the “odorant receptor agonist call” value is “inactive”.

Turning to `CCC(C(=O)O)c1ccccc1` (centres undefined), the “odorant receptor agonist call” value is “inactive”.

Consider `CCCCCC(=O)CC`, for which the “odorant receptor agonist call” value is “inactive”.

As to `O=C1Cc2ccccc2O1`, the “odorant receptor agonist call” value is “inactive”.

Turning to `CC(=O)OCC=C(C)C`, the “odorant receptor agonist call” value was “inactive”.

Consider `CCCCOC(=O)C(C)OC(=O)CCC` (centres undefined), for which the “odorant receptor agonist call” value was “inactive”.

With `C=C(C)C1CCC(C)C(=O)C1` (centres undefined), the “odorant receptor agonist call” value was “inactive”.

For the molecule `c1ccccc1`, the “odorant receptor agonist call” value was “inactive”.

In the case of `CCCCCCCCCS`, the “odorant receptor agonist call” value is “inactive”.

Another assay has as its target T4, UniProt Q8VF05.
T4 sequence (whole entry): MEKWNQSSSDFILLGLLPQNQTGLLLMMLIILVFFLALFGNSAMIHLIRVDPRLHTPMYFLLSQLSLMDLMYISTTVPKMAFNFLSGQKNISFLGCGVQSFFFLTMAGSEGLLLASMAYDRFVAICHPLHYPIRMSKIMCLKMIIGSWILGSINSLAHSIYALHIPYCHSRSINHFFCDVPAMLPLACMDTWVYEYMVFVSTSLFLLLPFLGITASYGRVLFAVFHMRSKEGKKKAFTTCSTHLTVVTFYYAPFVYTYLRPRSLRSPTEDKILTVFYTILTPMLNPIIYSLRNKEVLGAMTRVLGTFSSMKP
Particulars: stereoisomer not certain. In short, it runs like this: as §1
`CCCCC(=O)CC`: the “odorant receptor agonist call” value is “active”.

With `CCCCCCCC(C)=O`, the “odorant receptor agonist call” value was “inactive”.

`CCC(=O)C(=O)CC`: the “odorant receptor agonist call” value was “active”.

Turning to `CCCC(C)=O`, the “odorant receptor agonist call” value is “active”.

For `CC12CCC(CC1=O)C2(C)C` (centres undefined), the “odorant receptor agonist call” value is “inactive”.

With `CCCCC(C)=O`, the “odorant receptor agonist call” value is “active”.

As for `CCC(=O)O`, the “odorant receptor agonist call” value was “inactive”.

In the case of `O=c1ccc2ccccc2o1`, the “odorant receptor agonist call” value is “inactive”.

With `CC(=O)Oc1ccccc1`, the “odorant receptor agonist call” value was “inactive”.

For the molecule `CCCCCCCCS`, the “odorant receptor agonist call” value is “inactive”.

Regarding `CCC(C(=O)O)c1ccccc1` (centres undefined), the “odorant receptor agonist call” value was “inactive”.

On to `CCCCCC(=O)CC`, for which the “odorant receptor agonist call” value is “active”.

In the case of `O=C1Cc2ccccc2O1`, the “odorant receptor agonist call” value is “inactive”.

As for `CC(=O)OCC=C(C)C`, the “odorant receptor agonist call” value was “active”.

On to `CCCCOC(=O)C(C)OC(=O)CCC` (centres undefined), for which the “odorant receptor agonist call” value is “inactive”.

Turning to `C=C(C)C1CCC(C)C(=O)C1` (centres undefined), the “odorant receptor agonist call” value is “active”.

On to `c1ccccc1`, for which the “odorant receptor agonist call” value is “active”.

Consider `CCCCCCCCCS`, for which the “odorant receptor agonist call” value is “inactive”.
